What was measured:
[1] = molecular target: T1, 5-hydroxytryptamine receptor 1A (Rattus norvegicus, UniProt P19327); assay: Binding affinity was tested on 5-hydroxytryptamine 1A receptor using radioligand [3H]5-HT binding assay.
T1 sequence (P19327 whole entry): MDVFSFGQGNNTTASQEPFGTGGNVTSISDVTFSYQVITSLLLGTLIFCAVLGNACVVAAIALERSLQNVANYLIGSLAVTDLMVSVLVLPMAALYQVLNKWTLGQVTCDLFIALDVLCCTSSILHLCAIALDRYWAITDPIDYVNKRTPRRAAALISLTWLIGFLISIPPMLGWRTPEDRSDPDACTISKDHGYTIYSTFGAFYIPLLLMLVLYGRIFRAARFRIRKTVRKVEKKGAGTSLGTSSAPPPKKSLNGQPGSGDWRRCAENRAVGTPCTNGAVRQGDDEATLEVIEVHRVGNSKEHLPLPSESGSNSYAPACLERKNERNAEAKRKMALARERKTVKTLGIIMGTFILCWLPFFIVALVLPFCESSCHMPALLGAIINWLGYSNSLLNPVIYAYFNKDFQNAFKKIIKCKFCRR
Summary of the method: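 Six to nine drug concentrations, triplicate samples, two to three independent experiments. IC50 converted to Ki by Cheng–Prusoff, with Kd and Bmax from saturation experiments.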

Glutamate NMDA receptor = assay: Binding affinity was tested on Phencyclidine binding assay.; format: protein-complex assay
Summary of the method: (§1)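 [3H]phencyclidine binding to rat hippocampus membranes, with (+)-N-allylnormetazocine (SKF 10,047) defining specific binding. […] Ki via Cheng–Prusoff with Bmax and Kd taken from saturation experiments.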

[2] = molecular target: Serotonin 2 (5-HT2) receptor (Rattus norvegicus, UniProt P30994+P08909+P14842); assay: Percentage specific displacement of radioligand [3H]-ketanserin from 5-hydroxytryptamine 2 receptor; format: protein assay
D(2) dopamine receptor [3] = molecular target: T2, D(2) dopamine receptor (Rattus norvegicus, UniProt P61169); assay: (§2) Binding affinity was tested on Dopamine receptor D2 using radioligand [3H]spiroperidol
Summary of the method: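 Ki by Cheng–Prusoff using Bmax and Kd from saturation experiments. Tested as hydrogen oxalate salts (some hydrochlorides); oxalate interference excluded at highest concentration.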

[4] = molecular target: T3, Glutamate NMDA receptor (Rattus norvegicus) (UniProt P35439+Q00959+Q00960+Q00961+Q62645+Q8VHN2+Q9R1M7); assay: Percentage specific displacement of radioligand [3H]phencyclidine from Phencyclidine receptor; format: protein-complex assay
Summary of the method: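 Rat hippocampus membranes, [3H]phencyclidine radioligand; (+)-N-allylnormetazocine (SKF 10,047) defined specific binding. Percent specific displacement run in triplicate at a single stated compound concentration.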

[5] = molecular target: Sigma-1 receptor (Rattus norvegicus); assay: Binding affinity was tested on Sigma-1 receptor using radioligand [3H](+)-pentazocine binding assay.
[6] = molecular target: Serotonin 2 (5-HT2) receptor (Rattus norvegicus) (UniProt P30994+P08909+P14842); assay: Percentage specific displacement of radioligand [3H]ketanserin from 5-hydroxytryptamine 2 receptor; format: protein assay; design: concentration or dose not given beside the values
[7] = molecular target: D(2) dopamine receptor (Rattus norvegicus) (UniProt P61169); assay: as §2; design: concentration or dose not given beside the values
Summary of the method: (§3)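 Rat striatal membranes labelled with [3H]spiroperidol; (+)-butaclamol defined specific binding. […] Ki by Cheng–Prusoff using Bmax and Kd from saturation experiments. Tested as hydrogen oxalate salts (some hydrochlorides); oxalate interference excluded at highest concentration.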

[8] = Binding affinity of compound was tested on Phencyclidine binding assay.
D(2) dopamine receptor [9] = molecular target: T2, D(2) dopamine receptor; assay: (§4) Binding affinity of compound towards Dopamine receptor D2 was determined in rat striatal homogenate using [3H]- spiperone as radioligand; summary of the method: as §3
[10] = molecular target: D(2) dopamine receptor (Rattus norvegicus) (UniProt P61169); assay: as §4; summary of the method: as §3
[11] = molecular target: T3, Glutamate NMDA receptor (Rattus norvegicus); assay: Binding affinity of compound was tested on Phencyclidine binding assay.; format: protein-complex assay; summary of the method: as §1

Serotonin 2 (5-HT2) receptor (Rattus norvegicus), sequence (P08909 whole entry, looked up): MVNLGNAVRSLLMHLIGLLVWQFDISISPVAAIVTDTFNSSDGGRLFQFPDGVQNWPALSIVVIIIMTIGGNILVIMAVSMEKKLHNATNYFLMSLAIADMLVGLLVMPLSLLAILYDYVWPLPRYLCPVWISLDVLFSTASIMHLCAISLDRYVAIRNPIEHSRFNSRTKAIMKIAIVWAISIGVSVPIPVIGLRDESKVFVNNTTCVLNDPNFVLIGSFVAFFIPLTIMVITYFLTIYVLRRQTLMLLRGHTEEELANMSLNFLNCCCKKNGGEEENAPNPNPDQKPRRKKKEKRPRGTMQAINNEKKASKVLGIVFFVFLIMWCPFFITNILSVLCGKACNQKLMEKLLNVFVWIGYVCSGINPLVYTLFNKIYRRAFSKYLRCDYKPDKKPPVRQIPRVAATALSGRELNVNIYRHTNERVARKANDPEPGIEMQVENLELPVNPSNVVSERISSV
Serotonin 2 (5-HT2) receptor (Rattus norvegicus), sequence (P14842 whole entry, looked up): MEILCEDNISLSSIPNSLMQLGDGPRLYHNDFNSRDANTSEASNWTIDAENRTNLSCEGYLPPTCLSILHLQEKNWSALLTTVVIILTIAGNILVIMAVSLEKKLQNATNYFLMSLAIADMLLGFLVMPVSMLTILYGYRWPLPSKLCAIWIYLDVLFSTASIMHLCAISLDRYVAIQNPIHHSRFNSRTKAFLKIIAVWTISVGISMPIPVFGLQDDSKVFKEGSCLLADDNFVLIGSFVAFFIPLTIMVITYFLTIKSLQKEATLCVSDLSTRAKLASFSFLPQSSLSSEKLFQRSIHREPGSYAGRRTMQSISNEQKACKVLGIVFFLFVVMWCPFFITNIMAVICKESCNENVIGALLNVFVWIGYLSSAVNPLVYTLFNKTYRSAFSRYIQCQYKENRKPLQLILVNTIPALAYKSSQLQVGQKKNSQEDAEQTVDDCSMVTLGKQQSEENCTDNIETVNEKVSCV
Serotonin 2 (5-HT2) receptor (Rattus norvegicus), sequence (P30994 whole entry, looked up): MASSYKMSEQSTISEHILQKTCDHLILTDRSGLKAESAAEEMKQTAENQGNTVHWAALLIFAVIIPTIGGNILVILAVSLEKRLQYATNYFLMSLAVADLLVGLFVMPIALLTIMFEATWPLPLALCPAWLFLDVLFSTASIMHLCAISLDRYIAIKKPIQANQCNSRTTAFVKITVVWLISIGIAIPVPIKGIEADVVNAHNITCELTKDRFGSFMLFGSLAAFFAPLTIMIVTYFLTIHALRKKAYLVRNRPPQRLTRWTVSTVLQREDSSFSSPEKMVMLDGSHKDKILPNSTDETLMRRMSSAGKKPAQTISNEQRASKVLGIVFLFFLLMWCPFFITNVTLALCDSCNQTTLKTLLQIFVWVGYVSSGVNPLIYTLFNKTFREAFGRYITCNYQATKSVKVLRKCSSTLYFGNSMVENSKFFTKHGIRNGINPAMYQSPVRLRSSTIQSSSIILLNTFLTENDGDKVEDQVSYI
T2 sequence (P61169 whole entry): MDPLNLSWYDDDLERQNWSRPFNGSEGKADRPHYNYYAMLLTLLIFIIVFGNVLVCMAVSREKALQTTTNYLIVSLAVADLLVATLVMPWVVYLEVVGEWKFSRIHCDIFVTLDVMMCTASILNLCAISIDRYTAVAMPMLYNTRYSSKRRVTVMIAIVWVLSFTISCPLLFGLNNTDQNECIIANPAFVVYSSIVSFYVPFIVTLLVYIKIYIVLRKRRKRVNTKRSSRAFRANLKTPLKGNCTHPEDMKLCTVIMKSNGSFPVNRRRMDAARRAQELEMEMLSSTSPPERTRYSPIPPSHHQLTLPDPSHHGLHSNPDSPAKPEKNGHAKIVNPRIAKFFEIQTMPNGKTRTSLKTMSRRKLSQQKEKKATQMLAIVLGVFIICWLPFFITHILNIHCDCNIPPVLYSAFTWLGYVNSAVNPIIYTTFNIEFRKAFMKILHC
D(2) dopamine receptor (Rattus norvegicus), sequence (P61169 whole entry): as above

## CC1(C)CCCN(CCCC2CCCc3cscc32)C1 (configuration not stated)
[1]
  Ki: > 1430 nM
Glutamate NMDA receptor
  Ki: 9.4 nM

## COc1ccc2c(c1)C(CCCN1CCCCC1)CCC2 (configuration not stated)
[1]
  Ki: > 1430 nM
[2]
  Ki: > 5520 nM
D(2) dopamine receptor [3]
  Ki: > 1850 nM
[4]
  Displacement: 88%
[5]
  Ki: 63.2 nM

## c1ccc(CC2CCN(CCCCC3CCCc4ccccc43)CC2)cc1 (configuration not stated)
[1]
  Ki: 285 nM
Glutamate NMDA receptor
  Ki: > 92600 nM
[5]
  Ki: 30 nM

## COc1cccc2c1CCCC2CCCN1CCCCC1 (configuration not stated)
[1]
  Ki: > 1430 nM
[2]
  Ki: > 5520 nM
D(2) dopamine receptor [3]
  Ki: > 1850 nM
Glutamate NMDA receptor
  Ki: 3240 nM

## CC1(C)CCCN(CCCCC2CCCc3ccccc32)C1 (configuration not stated)
[1]
  Ki: > 1430 nM
D(2) dopamine receptor [3]
  Ki: > 10000 nM
Glutamate NMDA receptor
  Ki: > 92600 nM
[5]
  Ki: 0.8 nM

## COc1cccc2c1CCCC2CCCN1CCCC(C)(C)C1 (configuration not stated)
[1]
  Ki: 898 nM
D(2) dopamine receptor [3]
  Ki: > 10000 nM
Glutamate NMDA receptor
  Ki: 34.2 nM

## CCCN(CCC)CCCCC1CCCc2ccccc21 (configuration not stated)
[1]
  Ki: 200 nM
[6]
  Displacement: 66%
[7]
  Displacement: 31%
Glutamate NMDA receptor
  Ki: 9910 nM
[5]
  Ki: 4.7 nM

## C=CCN1CCC2c3cc(O)ccc3CC1C2C (configuration not stated)
[8]
  Ki: 370 nM

## COc1cccc2c1CCCC2CCCN1CCC(Cc2ccccc2)CC1 (configuration not stated)
[1]
  Ki: < 0.14 nM
D(2) dopamine receptor [9]
  Ki: 1300 nM
Glutamate NMDA receptor
  Ki: > 92600 nM

## c1ccc2c(c1)CCCC2CCCCN1CCCCC1 (configuration not stated)
[1]
  Ki: > 1430 nM
[6]
  Displacement: 64%
[7]
  Displacement: 27%
Glutamate NMDA receptor
  Ki: 5560 nM
[5]
  Ki: 4.7 nM

## c1ccc2c(c1)CCCC2CCCN1CCCCC1 (configuration not stated)
[1]
  Ki: > 1430 nM
[6]
  Displacement: 21%
[10]
  Displacement: 0%
[4]
  Displacement: 95%

## c1cc2c(s1)CCCC2CCCN1CCCCC1 (configuration not stated)
Glutamate NMDA receptor
  Ki: > 92600 nM

## c1ccc2c(c1)CCN(CCCCC1CCCc3ccccc31)C2 (configuration not stated)
Glutamate NMDA receptor
  Ki: > 92600 nM
[5]
  Ki: 3.7 nM

## C1=C(CCCCN2CCCCC2)c2ccccc2CC1
[1]
  Ki: > 1430 nM
[6]
  Displacement: 12%
[7]
  Displacement: 0%
[11]
  Displacement: 92%
[5]
  Ki: 3.9 nM

## CCCN(CCC)CCCCC1=CCCc2ccccc21
[1]
  Ki: 357 nM
[6]
  Displacement: 60%
[7]
  Displacement: 40%
Glutamate NMDA receptor
  Ki: 2600 nM
[5]
  Ki: 3.9 nM

## CCCN(CCC)CCCC1CCCc2ccccc21 (configuration not stated)
[1]
  Ki: 400 nM
[6]
  Displacement: 51%
[7]
  Displacement: 0%
Glutamate NMDA receptor
  Ki: 48100 nM
[5]
  Ki: 6.7 nM
